Bioassay records from PubChem.
Most compounds without a hit are left out; they make up all but 2.8% or so of the library.
PP1 counter = blocks human PP1-alpha phosphatase, a PP5 counter-screen; P62136; purified PP1alpha, OMFP fluorescence; inhibition, % at 6.7 µM; AID 2235; 320,000 tested, 0.9% active;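 active = inhibition above the mean inhibition of all tested compounds plus 3 SD, computed separately for each screening campaign, cut at about 15% in these data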
Target sequence (P62136 whole entry, looked up): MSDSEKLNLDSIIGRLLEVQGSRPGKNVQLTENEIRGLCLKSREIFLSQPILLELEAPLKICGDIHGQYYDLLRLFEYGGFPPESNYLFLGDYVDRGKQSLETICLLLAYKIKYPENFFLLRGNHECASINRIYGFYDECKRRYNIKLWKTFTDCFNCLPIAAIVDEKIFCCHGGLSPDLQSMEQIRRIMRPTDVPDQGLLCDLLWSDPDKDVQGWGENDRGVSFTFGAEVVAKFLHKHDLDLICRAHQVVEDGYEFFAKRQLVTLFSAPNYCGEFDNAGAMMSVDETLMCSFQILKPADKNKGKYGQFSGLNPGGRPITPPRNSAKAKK
AI-2 QS modul = modulators of Vibrio harveyi AI-2 quorum sensing system. Vibrio harveyi JMH597 AI-2 luminescence/OD600 ratio, 9 h; hits give low values; strain lacks LuxN and CqsS sensors; 0 = neutral-control median. activity change, % at 7.5 µM. 300,000 tested, 0.4% active; in the data active = activity change below about -75%, passing the limit was not always enough;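 note: luminescence divided by OD600 gain over 9 h not by final OD600 alone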
UBC13 polyUb = inhibitors of human UBC13 polyubiquitin chain formation. TR-FRET. 330,000 tested, 0.47% active. inhibition, % at 20 µM. P61088; in the data active = inhibition above about 45%, passing the limit was not always enough
Target sequence (P61088 whole entry, looked up): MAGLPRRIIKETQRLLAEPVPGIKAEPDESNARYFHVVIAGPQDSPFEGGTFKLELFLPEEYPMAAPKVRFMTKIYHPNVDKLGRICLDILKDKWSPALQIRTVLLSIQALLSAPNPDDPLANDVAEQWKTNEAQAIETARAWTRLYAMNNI
pCIP destab = lowers stability of the mouse p/CIP coactivator protein. F442A p/CIP-EGFP cells, EGFP fluorescence, 16 h. Q05BA5. decrease of EGFP signal, % at 10 µM. 290,000 tested, 0.01% active. AID 1984;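 active = EGFP signal decrease of at least 30% at 10 µM or well 3 SD below plate mean, unless failing retest; inactive = the rest, including hits failing retest or dose response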
T cruzi repl = T. cruzi replication inhibition | T. cruzi beta-gal in NIH3T3, luminescence, 90 h | inhibition, % (concentration not given with the values) | 300,000 tested, 1.4% active | AID 1885;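 active = mean inhibition across valid replicates above about 55%, limit read from the data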;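 note: signal also drops with host cell toxicity which is not excluded here; 0% = plate median of DMSO wells and 100% = zero luminescence signal; higher percent means less beta-gal luminescence so fewer parasites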
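assay system = mouse NIH/3T3 fibroblasts infected with β-gal-expressing T. cruzi Tulahuen C4 | input = 5,000 NIH/3T3 host cells per well | buffer or medium = DMEM plus 2% FBS | timing = 3 h host attachment, then at least 90 h co-culture | measured by = GalScreen luminescence, 60 min | evaluation = luminescence reflecting intracellular parasite burden, expressed as percent inhibition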
The depositor's hits bear a star; ? = inconclusive; nt = no result shown.

SMILES	PP1 counter	AI-2 QS modul	UBC13 polyUb	pCIP destab	T cruzi repl
COc1ccc(-n2nc(C)c3c(=O)c4c([nH]c32)CCCC4)cc1	nt	6.3	10.0	-7.2	62.0*
Clc1cccc(-c2nnc(SC/C=C/c3ccccc3)n2Cc2ccco2)c1	16.0*	-6.4	-11.0	4.5	2.8
CCOc1ccc(S(=O)(=O)NC(C)(C)C)cc1-c1nc2c(C(C)(C)C)nn(C)c2c(=O)[nH]1	7.4	17.7	13.3	5.8	67.4*
CCCCC(CC)C(=O)Nc1ncc([N+](=O)[O-])s1 (stereo unspecified)	-2.6	2.1	-16.0	-8.0	80.5*
CCCCCn1c(N)c(-c2nc3ccccc3s2)c2c([N+](=O)[O-])nn(C)c(=O)c21	0.5	7.0	-37.6	9.8	59.2*
COc1ccc(C2CC(c3ccccc3)=NN2C(=O)c2ccc(F)cc2)cc1 (stereo unspecified)	-2.4	32.4	6.3	4.2	-6.5
Cc1c(C(=O)N2CCN(S(=O)(=O)c3cccs3)CC2)oc2ccc(F)cc12	nt	nt	1.4	nt	nt
Cn1c(=O)n(C)c2cc(NC(=O)c3ccccc3NS(C)(=O)=O)ccc21	-1.7	14.3	-4.8	15.6	-6.9
O=c1c(Cl)c(Cl)cnn1Cc1nnc(-c2ccccc2Br)o1	nt	-46.7	-1.8	-29.1	57.3*
COc1cccc(/C=N/NC(=O)c2ccc(=O)[nH]n2)c1O	-0.1	38.4	-8.9	1.3	-3.3
Cc1ccc2nc(N/C(N)=N/S(=O)(=O)c3ccc([N+](=O)[O-])cc3)nc(C)c2c1	-1.2	2.9	2.8	-21.0	58.2*
COCCNC(=O)c1cccc(OC2CCN(Cc3ccc(C(=O)OC)cc3)CC2)c1	1.2	5.0	1.7	-0.7	-0.9
COc1ccc(/C=C/c2c(-c3ccc(OC)cc3)oc3ccc(-c4ccc(OC)cc4)cc23)cc1	-3.3	14.2	9.7	-0.4	-13.9
N#Cc1cc2ccccc2nc1SCC(=O)Nc1ccc(S(=O)(=O)N2CCCC2)cc1	0.2	17.6	15.0	-38.6	56.3*
CCc1ccccc1NC(=O)c1ccc([N+](=O)[O-])s1	-1.1	?	-19.9	3.2	59.7*
C=CCn1c(O)c(N=NC(=S)Nc2cccc(C)c2)c2ccccc21	5.8	39.0	19.3	-20.1	58.5*
COc1ccc(Cl)cc1NC(=O)CN(C)C1CCCCC1	-2.8	19.1	30.2	-7.4	16.0
O=C(NCC1CCCO1)C(c1cccs1)N(Cc1ccccc1Cl)C(=O)c1ccc(-c2ccccc2)[nH]1 (stereo unspecified)	5.0	25.0	9.3	1.2	74.2*
CN(Cc1ccccc1)S(=O)(=O)c1ccc(Cl)c(C(=O)NCc2cccnc2)c1	3.4	25.6	-1.7	nt	0.3
CN(C)CCCN(C(=O)COc1ccc(Cl)cc1)c1nc2cc3c(cc2s1)OCCO3	-4.8	28.8	36.4	nt	57.1*
COc1ccc2c(c1)C=C(CN1CCN(Cc3ccccc3C)C(CCO)C1)CO2 (stereo unspecified)	-0.8	11.5	-1.9	-16.0	55.3*
Cc1ccc(S(=O)(=O)c2ccccc2)cc1S	-2.2	5.1	-8.7	-2.6	62.3*
N#Cc1nc(COc2ccc(Br)cc2)oc1N1CCN(Cc2ccccc2)CC1	nt	nt	nt	2.1	nt
CC(c1nnnn1C(C)(C)C)N(Cc1cccnc1)Cc1ccccc1Cl (stereo unspecified)	3.1	19.3	-19.1	-7.0	65.9*
O=c1cc(Cl)[nH]c(=O)n1CCNc1ncc(C(F)(F)F)cc1Cl	2.0	5.1	0.1	-7.7	-8.7
SMILES	PP1 counter	AI-2 QS modul	UBC13 polyUb	pCIP destab	T cruzi repl
CCCCNC(=S)N=Nc1c(O)n(Cc2ccccc2)c2ccccc12	-2.7	3.2	-15.9	2.0	9.1
Cc1[nH]c2c(ccc3ccccc32)c1C1C(CCN)C1(C)C (stereo unspecified)	7.9	13.8	26.0	2.7	64.8*
CC1CC(=O)N(CC(=O)Nc2ccc(F)cc2F)c2ccccc2S1(=O)=O (stereo unspecified)	-1.5	2.0	-1.6	-0.9	-5.2
CN(CCc1ccccn1)Cc1ccc(Cl)cc1Cl	-1.2	-3.6	4.6	2.4	43.7
Cc1ccc(NC(=S)N2CCN(CCN3C(=O)c4cccc5cccc(c45)C3=O)CC2)cc1	-2.3	11.3	8.5	6.1	73.7*
NNC(=O)CSc1cccc2cccnc12	-1.2	20.7	-12.6	-11.7	-8.2
COc1ccc(C(=O)N/N=C(\C)Cn2cnc([N+](=O)[O-])n2)cc1	1.6	8.2	0.0	-5.1	55.9*
CCOC(=O)c1c(N)sc2c1CCC1C(=O)N(C3CCCCC3)C(=O)C21 (stereo unspecified)	15.3*	13.8	-5.0	-12.6	5.6
CN(CCc1ccccn1)S(=O)(=O)c1ccccc1F	-2.6	14.2	2.4	-7.1	-27.3
O=C(CCCC(=O)Nc1cccc(Br)c1)N/N=C/c1cc([N+](=O)[O-])ccc1O	16.3*	-3.2	-45.8	-7.9	1.5
CC(C)NC(=S)NC(c1ccccc1)(c1ccccc1)c1ccccc1	-0.1	35.1	7.9	5.6	54.7*
Cc1ccc(Nc2cc(C)nn2-c2nc(C)cc(C)n2)cc1	13.6	17.2	5.7	-4.4	37.0
O=C(CN1CCN(C(=O)CCC(=O)N2CCC(c3ccccc3)=N2)CC1)Nc1ccc(F)cc1	nt	nt	-7.0	nt	nt
Fc1ccc(COc2ccc(Br)cc2CNCc2ccncc2)cc1	3.8	34.1	21.4	-6.3	70.9*
CCC(=O)NC(c1cccs1)c1cc(Cl)c2cccnc2c1O (stereo unspecified)	12.1	30.1	-43.3	-4.6	58.7*
Cc1ccc(NS(=O)(=O)c2cccc(C(=O)N3CCN(C(=O)c4ccco4)CC3)c2)cc1	-0.3	nt	-11.5	nt	nt
CCNC1=C(Cl)C(=O)c2ccccc2C1=O	-1.6	-10.1	-389.3	-7.2	-14.3
